Measured values: ChEMBL document CHEMBL4364341, “Radiosensitization of Head and Neck Squamous Cell Carcinoma (HNSCC) by a Podophyllotoxin” (ACS Med Chem Lett, 2019)
Active and inactive are the calls of the source. The calls are words filed in the database; no cut-off is given here.

Columns and labels:
[1] = tested on: FaDu; assay: Synergistic induction of apoptosis in human FADU cells at 0.5 uM followed irradiation with 5Gy IR incubated for 48 hrs by annexin V FITC and propidium iodide staining based flow cytometry; type: functional
Summary of the method: (§1)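 FaDu or SCC-25 cells, untreated, given 5 Gy IR, drug, or both. Apoptotic cells measured by annexin V flow cytometry 48 h after treatment. Percentage compared with control by t test.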

[2] = tested on: FaDu; assay: Synergistic antiproliferative activity against human FADU cells assessed as fractional inhibition at 0.005 uM preincubated for 1 hr followed by irradiation with 10 Gy IR and measured after 6 days by MTT assay (reference value: 0.388); type: functional
Summary of the method: (§2)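 FaDu or SCC-25 cells were grown in DMEM with 10% FBS at 37 °C and 5% CO2. They were seeded at 1000 cells/well in 96-well plates for 24 h, then dosed with compound (fresh DMSO stock diluted in medium) or vehicle. After 1 h, X-rays were given with a sliding 5 mm lead shield, so one plate held 0, 2.5, 5 and 10 Gy columns. After 6 days, MTT (0.5 mg/mL, 45 min) was added, then DMSO, and A570 was read. Values were normalised to the unirradiated vehicle control. Fractional inhibition = 1 − surviving fraction.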

[3] = tested on: FaDu; assay: Synergistic antiproliferative activity against human FADU cells assessed as reduction in cell viability at 1 uM preincubated for 1 hr followed by irradiation with 5 Gy IR and measured after 6 days by MTT assay relative to control; type: functional; conditions: light or radiation study; summary of the method: as §2
[4] = tested on: SCC-25; assay: Selectivity ratio of IC50 for antiproliferative activity against human SCC25 cells assessed as reduction in colony formation unit to IC50 for antiproliferative activity against human SCC25 cells assessed as reduction in colony formation unit followed by irradiation with 5 Gy IR; type: functional
[5] = tested on: SCC-25; assay: Antiproliferative activity against human SCC25 cells assessed as fractional inhibition at 5 uM after 6 days in absence of irradiation by MTT assay; type: functional; summary of the method: as §2
[6] = tested on: FaDu; assay: Synergistic antiproliferative activity against human FADU cells assessed as fractional inhibition at 0.5 uM preincubated for 1 hr followed by irradiation with 10 Gy IR and measured after 6 days by MTT assay (reference value: 0.388); type: functional; summary of the method: as §2
[7] = tested on: FaDu; assay: Synergistic induction of cell cycle arrest in human FADU cells assessed as decrease in accumulation at G0/G1 phase at 0.5 uM followed irradiation with 5Gy IR incubated for 24 hrs by propidium iodide staining based flow cytometry; type: functional
Summary of the method: (§3)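 FaDu or SCC-25 cells, untreated, given 5 Gy IR, drug, or drug plus 5 Gy. Cell-cycle distribution by propidium iodide staining and flow cytometry at 6 h and 24 h after treatment. G0/G1, S and G2/M fractions compared with control by t test.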

[8] = tested on: SCC-25; assay: Synergistic induction of cell cycle arrest in human SCC25 cells assessed as increase in accumulation at G2/M phase at 0.5 uM followed irradiation with 5Gy IR incubated for 24 hrs by propidium iodide staining based flow cytometry; type: functional; summary of the method: as §3
[9] = tested on: SCC-25; assay: Synergistic antiproliferative activity against human SCC25 cells assessed as fractional inhibition at 0.05 uM preincubated for 1 hr followed by irradiation with 2.5 Gy IR and measured after 6 days by MTT assay (reference value: 0.011); type: functional
Summary of the method: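 SCC-25 cells seeded 1000/well in 96-well plates in DMEM/10% FBS and left 24 h. Drug or vehicle added, then after 1 h X-irradiated to 2.5, 5 or 10 Gy on one plate using a shifted lead shield. Plates incubated 6 days, then MTT (0.5 mg/mL, 45 min), DMSO solubilisation, absorbance at 570 nm. Fractional inhibition = 1 − fraction of surviving cells.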

[10] = tested on: FaDu; assay: Synergistic antiproliferative activity against human FADU cells assessed as combination index at 0.05 uM preincubated for 1 hr followed by irradiation with 2.5 Gy IR and measured after 6 days by MTT assay; type: functional
Summary of the method: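 Combination index was calculated by the Chou–Talalay median-effect method from the 6-day MTT viability data of the single-plate compound/X-ray (2.5, 5, 10 Gy) design. CI < 1 denotes synergy, CI = 1 additivity and CI > 1 antagonism.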

[11] = tested on: FaDu; assay: Synergistic antiproliferative activity against human FADU cells assessed as reduction in cell viability at 1 uM preincubated for 1 hr followed by irradiation with 2.5 Gy IR and measured after 6 days by MTT assay relative to control; type: functional; conditions: light or radiation study; summary of the method: as §2
[12] = tested on: FaDu; assay: Synergistic induction of apoptosis in human FADU cells at 0.5 uM followed irradiation with 5Gy IR by annexin V FITC and propidium iodide staining based flow cytometry; type: functional, cell-based; conditions: TDE = time-dependent effect; summary of the method: as §1
[13] = tested on: FaDu; assay: Induction of apoptosis in human FADU cells assessed as increase in Bax at 0.5 uM followed by irradiation with 5 Gy IR incubated for 48 hrs by immunoblot analysis; type: functional, cell-based
Summary of the method: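 FaDu cells received compound at 0.5 μM, 5 Gy IR, or both. After 48 h, lysates were immunoblotted for NRF2, cyclin B1, CDK1, Bax and Bcl-2. Membranes were then stripped and reprobed for β-actin as the loading control.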

[14] = tested on: FaDu; assay: Inhibition of colony formation in human FADU cells incubated for 10 to 14 days by crystal violet staining based assay; type: functional, cell-based
[15] = tested on: SCC-25; assay: Synergistic antiproliferative activity against human SCC25 cells assessed as combination index at 5 uM preincubated for 1 hr followed by irradiation with 2.5 Gy IR and measured after 6 days by MTT assay; type: functional
Summary of the method: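 SCC-25 cells grown in DMEM with 10% FBS at 37 °C, 5% CO2, seeded 1000 cells/well in 96-well plates and left 24 h. Drug in DMSO, diluted in complete medium, added 1 h before X-irradiation. A movable 5 mm lead shield gave 0, 2.5, 5 or 10 Gy on one plate. After 6 days, MTT readout at 570 nm. Combination index by Chou–Talalay from viability data.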

[16] = tested on: SCC-25; assay: Synergistic induction of apoptosis in human SCC25 cells assessed as increase in caspase at 0.5 uM followed by irradiation with 5 Gy IR incubated for 48 hrs by luminescence based analysis; type: functional, cell-based

`COc1ccc2c(c1)N(CCO)C1=C(C(=O)OC1)C2c1ccccc1` (stereo unspecified) was tested, and the “fold change (FC)” value [1] was 3, the “fractional inhibitory concentration index (FICI)” value [2] was 0.346 and the inhibition at 1 µM [3] was 48%. The “Ratio IC50” value [4] was 2, the “fractional inhibitory concentration index (FICI)” value [5] was 0.744 and the “fractional inhibitory concentration index (FICI)” value [6] was 0.613. For the same compound, the Activity [7] was “Active”, the “fold change (FC)” value [8] was 2 and the “fractional inhibitory concentration index (FICI)” value [9] was 0.74. The CI [10] was 0.234, the inhibition at 1 µM [11] was 30% and the Activity [12] was “Tde”. For the same compound, the Activity [13] was “Active”, the IC50 [14] was 6.5 µM and the CI [15] was 1.244. For the same compound, the Activity [16] was “Active”.
